Measurements reported in article PMC10455042 (Biochemical engineering journal, 2023).
Where a SMILES comes first, the peptide text is derived from it. [ ]: non-standard residue; d: D form.

Experiments:
[1] = flow cytometry; cited from earlier work
[2] = tested on: N2a cells; test: alamarBlue cell viability assay; assay type: cell-based; conditions: 24 h
In short: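 N2a cells in MEM with 10% cosmic calf serum, plated at 1×10^4 cells/well two days before the assay, then PBS-washed. Exposed to increasing peptide concentrations (up to 200 µM) for 24 h at 37 °C, ECB-washed, then given alamarBlue in serum-free medium for 4 h at 37 °C. Fluorescence read at ex 532/[…], normalised to no-peptide control (F/C), triplicate average.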

[3] = tested on: Tau; test: Western blotting analysis of Tau levels in N2a cells treated with PROTACs; assay type: cell-based; conditions: N2a cells pre-treated with 10 μM PYR-41 for one hour, then co-incubated with 200 μM peptide for 12 h; western blot
[4] = Peptide degradation assay in N2a lysates; assay type: in vitro ADME; conditions: 2 mg/mL N2a lysates, 37°C; HPLC, intact peptide
[5] = RWRWR peptide alone; cited from earlier work

Molecule	Uptake (previously published) [1]	Effect on cell viability [2]	Decrease in Tau signal on co-incubation with E1 inhibitor PYR-41 [3]	Resistance to degradation in N2a lysates [4]	Peptide remaining after 2 hours (previously reported) [5]
CC[C@H](C)[C@H](NC(=O)[C@H](Cc1ccc(O)cc1)NC(=O)[C@@H]1CCCN1C(=O)[C@H](C)NC(=O)[C@H](CC(C)C)NC(=O)[C@H](C)NC(=O)[C@H](CO)NC(=O)CNC(=O)[C@H](CO)NC(=O)CNC(=O)CNC(=O)[C@H](CCC(N)=O)NC(=O)[C@H](CCC(=O)O)NC(=O)[C@H](CC(=O)O)NC(=O)[C@H](C)NC(=O)[C@@H](NC(=O)[C@H](C)NC(=O)[C@H](CC(=O)O)NC(=O)[C@H](CCC(N)=O)NC(=O)[C@H](Cc1ccc(O)cc1)NC(=O)[C@H](CCC(N)=O)NC(=O)[C@H](CCC(N)=O)NC(=O)[C@H](Cc1ccc(O)cc1)NC(C)=O)[C@@H](C)O)C(=O)N1CCC[C@H]1C(=O)N[C@H](CCCNC(=N)N)C(=O)N[C@H](CCCNC(=N)N)C(=O)N[C@H](CCCNC(=N)N)C(=O)N[C@H](CCCNC(=N)N)C(=O)N[C@H](CCCNC(=N)N)C(=O)N[C@H](CCCNC(=N)N)C(=O)N[C@H](CCCNC(=N)N)C(=O)N[C@H](CCCNC(=N)N)C(N)=O [Peptide 1] (Ac-YQQYQDATADEQGGSGSALAPYIP[dR][dR][dR][dR][dR][dR][dR][dR]-NH2)	time-dependent uptake	minimal effects on cell viability	–	–	–
CC[C@H](C)[C@H](NC(=O)[C@H](Cc1c[nH]c2ccccc12)NC(=O)[C@H](CCCNC(=N)N)NC(=O)CNC(=O)[C@H]1CCCN1C(=O)[C@@H](NC(=O)[C@H](CCCNC(=N)N)NC(=O)[C@@H](NC(=O)[C@H](Cc1c[nH]c2ccccc12)NC(=O)[C@H](CCCNC(=N)N)NC(C)=O)C(C)C)C(C)C)C(=O)N[C@@H](CCCNC(=N)N)C(=O)N[C@@H](CCC(N)=O)C(=O)N[C@@H](Cc1ccc(O)cc1)C(=O)N[C@@H](CCC(N)=O)C(=O)N[C@@H](CCC(N)=O)C(=O)N[C@@H](Cc1ccc(O)cc1)C(=O)N[C@@H](CCC(N)=O)C(=O)N[C@@H](CC(=O)O)C(=O)N[C@@H](C)C(=O)N[C@H](C(=O)N[C@@H](C)C(=O)N[C@@H](CC(=O)O)C(=O)N[C@@H](CCC(=O)O)C(=O)N[C@@H](CCC(N)=O)C(=O)NCC(N)=O)[C@@H](C)O [Peptide 2] (Ac-RWVRV[dP]GRWIRQYQQYQDATADEQG-NH2)	–	minimal effects on cell viability	decrease is negated	more resistant to degradation than its unstructured counterpart Peptide 1	–
RWVRWpGRWIRQ [RWRWR]	–	–	–	–	approximately 80%
